Data published in ChEMBL document CHEMBL1145555, “Combination of virtual screening and high throughput gene profiling for identification of novel liver X receptor modulators” (2008).
Calls of active or inactive are those of the source. The calls are words filed in the database; no cut-off is given here.

Experiments:
[1] = system: THP-1; assay: Induction of cholesterol efflux in human THP1 cells; format: functional, cell-based
How it was run: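 THP-1 cells differentiated to macrophages with 200 nM PMA for 30 h. Labelled 18 h with 0.6 µCi [1,2-3H]cholesterol plus 16 µg/mL acLDL and PMA. Treated with compound 6 h in serum-free medium with 2 mg/mL BSA, then 18 h more with 5 µg/mL apoA-I plus compound. Supernatant radioactivity expressed as fold over vehicle. Mean of triplicates, single experiment.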

[2] = system: THP-1; assay: Induction of Cox2 gene expression in human THP1 cells at 10 uM by array plate mRNA assay; format: functional
How it was run: (§1)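 Multiplex quantitative nuclease protection assay (ArrayPlate mRNA) of LXR-regulated genes, run at the same time as housekeeping genes. Compounds were tested at 10 µM alongside a negative control compound. CV% generally below 20%.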

[3] = system: THP-1; assay: Induction of APOE gene expression in human THP1 cells at 10 uM by array plate mRNA assay; format: functional; how it was run: as §1
[4] = system: THP-1; assay: Induction of ACTB gene expression in human THP1 cells at 10 uM by array plate mRNA assay; format: functional; how it was run: as §1
[5] = system: HepG2; assay: Induction of lipogenesis in human HepG2 cells after 24 hrs; format: functional, cell-based
How it was run: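 HepG2 cells pretreated with compound or vehicle for 24 h, then given 1 µCi [14C]glycerol for a further 48 h. Cellular triglycerides extracted, resolved by TLC and quantified by phosphorimaging. Reported as fold induction over vehicle. Mean of triplicates, single experiment.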

[6] = system: THP-1; assay: Induction of IL6 gene expression in human THP1 cells at 10 uM by array plate mRNA assay; format: functional; how it was run: as §1
[7] = system: THP-1; assay: Induction of B2M gene expression in human THP1 cells at 10 uM by array plate mRNA assay; format: functional; how it was run: as §1
[8] = system: THP-1; assay: Induction of SREBP1c gene expression in human THP1 cells at 10 uM by array plate mRNA assay; format: functional; how it was run: as §1
[9] = system: THP-1; assay: Induction of ABCA1 gene expression in human THP1 cells at 10 uM by array plate mRNA assay; format: functional; how it was run: as §1
[10] = target: T1, Oxysterols receptor LXR-beta (Homo sapiens) (UniProt P55055); assay: Agonist activity at human LXRbeta by SRC1 cofactor recruitment assay; format: functional
T1 sequence (whole entry): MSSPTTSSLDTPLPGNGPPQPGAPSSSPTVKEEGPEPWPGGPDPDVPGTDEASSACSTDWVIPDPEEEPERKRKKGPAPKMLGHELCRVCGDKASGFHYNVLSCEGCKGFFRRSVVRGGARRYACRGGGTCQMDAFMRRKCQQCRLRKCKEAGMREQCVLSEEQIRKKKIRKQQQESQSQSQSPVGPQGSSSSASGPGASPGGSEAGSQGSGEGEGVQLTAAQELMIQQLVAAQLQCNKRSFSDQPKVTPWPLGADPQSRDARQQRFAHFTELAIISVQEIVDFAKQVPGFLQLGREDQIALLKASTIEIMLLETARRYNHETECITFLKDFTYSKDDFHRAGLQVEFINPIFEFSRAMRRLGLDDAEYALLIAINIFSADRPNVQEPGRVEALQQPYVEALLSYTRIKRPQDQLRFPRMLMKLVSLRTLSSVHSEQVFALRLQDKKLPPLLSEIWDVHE
How it was run: (§2)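 HTRF coactivator recruitment: His-tagged human LBD (LXRα 2 nM or LXRβ 1 nM) incubated with compound, 20 nM biotin-SRC1 peptide, 5 nM streptavidin-allophycocyanin and Eu-anti-His antibody (1 nM for α, 0.5 nM for β). Incubated 1 h at room temperature with shaking. EC50 taken from the 665/615 nm time-resolved fluorescence ratio.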

[11] = system: THP-1; assay: Induction of ABCG1 gene expression in human THP1 cells at 10 uM by array plate mRNA assay; format: functional; how it was run: as §1
[12] = system: THP-1; assay: Induction of NR1H2 gene expression in human THP1 cells at 10 uM by array plate mRNA assay; format: functional; how it was run: as §1
[13] = system: THP-1; assay: Induction of LXRalpha gene expression in human THP1 cells at 10 uM by array plate mRNA assay; format: functional; how it was run: as §1
[14] = target: T2, Oxysterols receptor LXR-alpha (Homo sapiens) (UniProt Q13133); assay: Agonist activity at human LXRalpha by SRC1 cofactor recruitment assay; format: functional; how it was run: as §2
T2 sequence (whole entry): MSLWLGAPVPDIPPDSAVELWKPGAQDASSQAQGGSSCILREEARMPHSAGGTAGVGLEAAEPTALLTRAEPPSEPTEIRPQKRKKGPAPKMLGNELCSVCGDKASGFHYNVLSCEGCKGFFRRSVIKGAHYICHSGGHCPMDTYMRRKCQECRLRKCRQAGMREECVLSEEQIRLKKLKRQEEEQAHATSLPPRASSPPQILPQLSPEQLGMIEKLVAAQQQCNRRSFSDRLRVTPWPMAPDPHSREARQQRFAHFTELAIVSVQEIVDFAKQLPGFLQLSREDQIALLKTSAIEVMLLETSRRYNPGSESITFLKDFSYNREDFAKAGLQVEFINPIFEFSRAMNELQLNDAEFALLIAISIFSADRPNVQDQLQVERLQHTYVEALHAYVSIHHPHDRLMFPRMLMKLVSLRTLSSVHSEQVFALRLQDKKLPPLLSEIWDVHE

[15] = system: THP-1; assay: Induction of TBP gene expression in human THP1 cells at 10 uM using by array plate mRNA assay; format: functional; how it was run: as §1
[16] = system: THP-1; assay: Induction of FASN gene expression in human THP1 cells at 10 uM by array plate mRNA assay; format: functional; how it was run: as §1
[17] = system: THP-1; assay: Induction of HDS11B1 gene expression in human THP1 cells at 10 uM using Array plate mRNA assay; format: functional; how it was run: as §1
[18] = system: THP-1; assay: Induction of SCD1 gene expression in human THP1 cells at 10 uM by array plate mRNA assay; format: functional; how it was run: as §1

| SMILES | Activity [1] | Activity [2] | Activity [3] | Activity [4] | Activity [5] | Activity [6] | Activity [7] | Activity [8] | Activity [9] | Activity [10] | Activity [11] | Activity [12] | Activity [13] | Activity [14] | Activity [15] | Activity [16] | Activity [17] | Activity [18] |
| --- | --- | --- | --- | --- | --- | --- | --- | --- | --- | --- | --- | --- | --- | --- | --- | --- | --- | --- |
| C[C@@H]1C2Cc3ccc(O)cc3[C@]1(C)CCCN2CCc1ccccc1 | Active | 1.2 | 3.34 | 0.93 | Active | 0.91 | 1.05 | 4.05 | 4.53 | Active | 13.56 | 1.16 | 3.93 | Active | 1.19 | 1.75 | 1.43 | 4.76 |
| C[C@H](CC[C@@H]1OC1(C)C)[C@H]1CC[C@H]2[C@@H]3CC=C4C[C@@H](O)CC[C@]4(C)[C@H]3CC[C@]12C [24(S),25-EPOXYCHOLESTEROL] |  | 1.35 | 2.61 | 0.9 |  | 0.82 | 1.25 | 2.05 | 5.59 |  | 9.91 | 1.09 | 3.41 |  | 0.99 | 0.89 | 0.79 | 1.17 |
| O=C(O)Cc1cccc(OCCCN(Cc2cccc(C(F)(F)F)c2Cl)CC(c2ccccc2)c2ccccc2)c1 |  | 1.2 | 4.13 | 0.89 |  | 1.02 | 1.18 | 5.28 | 10.04 |  | 24.92 | 1.22 | 4.7 |  | 1.25 | 3.77 | 0.8 | 12.82 |
| O=S(=O)(c1ccccc1)N(CC(F)(F)F)c1ccc(C(O)(C(F)(F)F)C(F)(F)F)cc1 [T091317] |  | 0.93 | 4.2 | 0.93 |  | 1.78 | 1.17 | 4.09 | 5.9 |  | 15.05 | 1.17 | 4.56 |  | 1.05 | 2.59 | 1.26 | 8.16 |
